Peptide text beside a SMILES is read from it.
Columns and labels:
Trypsin = Trypsin (Sus scrofa, UniProt P00761); assay: Stability of the compound assessed as porcine pancreatic trypsin-mediated compound degradation at 0.1 mM after 10 secs by reverse-phase HPLC/MS analysis; assay type: ADME; conditions: pig, isolated protein, 10 s, 100 µM
How it was run: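 Peptide (0.1 mM) incubated at 37 °C with 100 nM purified porcine pancreatic trypsin in 50 mM Tris-HCl, 20 mM CaCl₂, pH 8.0. Timed samples were acid-quenched with 10% (v/v) 0.1 M HCl, then analysed by reverse-phase HPLC-MS. Mean ± range of two independent experiments.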

Dipeptidyl peptidase 4 [1] = target: Dipeptidyl peptidase 4 (Sus scrofa, UniProt P22411); assay: Stability of the compound assessed as porcine DPP4-mediated compound degradation at 0.1 mM measured over 30 mins by reverse-phase HPLC/MS analysis; assay type: ADME; conditions: pig, 0.5 h, 100 µM
How it was run: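 Peptide (0.1 mM) incubated at 37 °C with DPP IV purified from porcine kidney (10 mU/mL) in 50 mM HEPES, 0.14 M NaCl, pH 8.0. Samples taken at set times and quenched with 10% (v/v) 0.1 M HCl. Intact peptide quantified by reverse-phase HPLC-MS and expressed as percent of the time-0 amount.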

[2] = target: Chymotrypsinogen A (Bos taurus) (UniProt P00766); assay: Stability of the compound assessed as bovine pancreatic chymotrypsin-mediated compound degradation at 0.1 mM after 10 secs by reverse-phase HPLC/MS analysis; conditions: cow, isolated protein, 10 s, 100 µM
[3] = target: DPP4 (dipeptidyl peptidase 4) (Rattus norvegicus, UniProt P14740); assay: Metabolic stability in rat serum assessed as half life of DPP4-mediated compound degradation; assay type: ADME, cell-free
Dipeptidyl peptidase 4 [4] = target: Dipeptidyl peptidase 4 (Homo sapiens, UniProt P27487); assay: Competitive inhibition of human recombinant DPP4 using AP-pNA as substrate preincubated for 30 mins followed by substrate addition measured after 30 mins by spectrophotometric analysis
[5] = target: DPP4 (dipeptidyl peptidase 4) (Homo sapiens, UniProt P27487); assay: Metabolic stability in human plasma assessed as half life of DPP4-mediated compound degradation; assay type: ADME
DPP4 (dipeptidyl peptidase 4) (Homo sapiens, UniProt P27487), sequence (P27487 whole entry): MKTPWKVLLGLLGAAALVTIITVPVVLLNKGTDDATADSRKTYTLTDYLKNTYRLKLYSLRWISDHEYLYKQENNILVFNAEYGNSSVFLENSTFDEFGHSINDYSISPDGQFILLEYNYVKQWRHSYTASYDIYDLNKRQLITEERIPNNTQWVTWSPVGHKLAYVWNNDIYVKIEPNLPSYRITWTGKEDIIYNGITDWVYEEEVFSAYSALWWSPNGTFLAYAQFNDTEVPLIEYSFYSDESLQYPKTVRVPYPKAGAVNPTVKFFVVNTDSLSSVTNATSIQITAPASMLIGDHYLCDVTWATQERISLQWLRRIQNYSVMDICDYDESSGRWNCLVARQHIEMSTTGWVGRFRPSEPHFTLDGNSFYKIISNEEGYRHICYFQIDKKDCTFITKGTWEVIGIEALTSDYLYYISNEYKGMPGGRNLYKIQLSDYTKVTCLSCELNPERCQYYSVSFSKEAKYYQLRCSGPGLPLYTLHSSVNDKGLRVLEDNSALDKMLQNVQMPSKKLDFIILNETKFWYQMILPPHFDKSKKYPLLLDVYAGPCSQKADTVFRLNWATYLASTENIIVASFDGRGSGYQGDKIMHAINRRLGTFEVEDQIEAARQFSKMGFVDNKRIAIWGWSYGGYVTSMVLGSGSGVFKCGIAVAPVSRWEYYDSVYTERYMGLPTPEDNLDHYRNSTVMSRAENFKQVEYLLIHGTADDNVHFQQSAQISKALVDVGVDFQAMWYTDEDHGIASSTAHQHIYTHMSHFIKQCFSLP

DPP4 (dipeptidyl peptidase 4) (Rattus norvegicus, UniProt P14740), sequence (P14740 whole entry): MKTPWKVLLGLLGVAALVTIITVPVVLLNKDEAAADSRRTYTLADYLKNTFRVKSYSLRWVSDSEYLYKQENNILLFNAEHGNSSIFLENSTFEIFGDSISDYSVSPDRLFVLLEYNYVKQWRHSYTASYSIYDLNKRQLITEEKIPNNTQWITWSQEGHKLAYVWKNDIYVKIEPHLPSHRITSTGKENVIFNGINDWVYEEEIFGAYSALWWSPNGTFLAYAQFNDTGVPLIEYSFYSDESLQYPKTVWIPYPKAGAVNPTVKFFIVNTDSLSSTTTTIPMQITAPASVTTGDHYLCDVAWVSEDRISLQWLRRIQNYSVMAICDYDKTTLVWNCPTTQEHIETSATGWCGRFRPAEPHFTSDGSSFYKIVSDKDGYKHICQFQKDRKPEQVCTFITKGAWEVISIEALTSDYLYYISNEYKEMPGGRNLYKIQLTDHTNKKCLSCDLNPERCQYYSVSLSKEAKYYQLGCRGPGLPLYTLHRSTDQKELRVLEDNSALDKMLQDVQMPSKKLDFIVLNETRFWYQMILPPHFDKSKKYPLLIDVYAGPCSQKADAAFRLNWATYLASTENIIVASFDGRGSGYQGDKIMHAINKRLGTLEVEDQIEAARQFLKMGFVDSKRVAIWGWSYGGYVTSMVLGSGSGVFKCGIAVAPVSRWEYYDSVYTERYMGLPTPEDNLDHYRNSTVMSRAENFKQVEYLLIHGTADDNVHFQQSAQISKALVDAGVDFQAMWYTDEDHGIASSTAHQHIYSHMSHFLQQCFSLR
Dipeptidyl peptidase 4 (Sus scrofa, UniProt P22411), sequence (P22411 whole entry): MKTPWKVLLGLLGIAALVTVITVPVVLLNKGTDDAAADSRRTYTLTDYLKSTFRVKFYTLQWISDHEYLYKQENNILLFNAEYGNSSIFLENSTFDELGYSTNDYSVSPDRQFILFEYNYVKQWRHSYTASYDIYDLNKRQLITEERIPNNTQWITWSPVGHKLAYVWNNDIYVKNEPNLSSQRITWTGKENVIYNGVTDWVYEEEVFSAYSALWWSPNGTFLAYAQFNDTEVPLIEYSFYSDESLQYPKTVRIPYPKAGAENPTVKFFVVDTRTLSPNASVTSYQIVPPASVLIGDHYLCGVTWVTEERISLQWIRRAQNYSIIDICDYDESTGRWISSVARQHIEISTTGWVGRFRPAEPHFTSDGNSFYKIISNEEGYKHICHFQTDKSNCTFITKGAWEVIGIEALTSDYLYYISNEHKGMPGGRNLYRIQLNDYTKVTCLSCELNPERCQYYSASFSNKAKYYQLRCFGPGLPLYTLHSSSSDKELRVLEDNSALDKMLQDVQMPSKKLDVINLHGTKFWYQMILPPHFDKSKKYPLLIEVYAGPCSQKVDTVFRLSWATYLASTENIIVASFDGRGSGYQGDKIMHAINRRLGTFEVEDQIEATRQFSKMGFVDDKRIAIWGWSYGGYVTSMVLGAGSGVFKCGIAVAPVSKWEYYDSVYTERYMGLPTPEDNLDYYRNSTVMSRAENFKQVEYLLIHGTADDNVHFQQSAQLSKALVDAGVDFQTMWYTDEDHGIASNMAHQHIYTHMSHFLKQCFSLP
Dipeptidyl peptidase 4 (Homo sapiens, UniProt P27487), sequence (P27487 whole entry): as the sequence (P27487 whole entry) above
Trypsin, sequence (P00761 whole entry): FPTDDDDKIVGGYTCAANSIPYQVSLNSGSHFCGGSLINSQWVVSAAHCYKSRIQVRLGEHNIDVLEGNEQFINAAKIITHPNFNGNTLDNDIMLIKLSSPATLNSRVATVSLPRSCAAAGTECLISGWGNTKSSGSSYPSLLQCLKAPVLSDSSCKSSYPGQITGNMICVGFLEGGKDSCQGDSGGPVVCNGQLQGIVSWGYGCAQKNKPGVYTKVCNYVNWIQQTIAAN

`CC[C@H](C)[C@H](NC(=O)[C@H](Cc1ccccc1)NC(=O)[C@H](CCC(=O)O)NC(=O)[C@H](CCCCN)NC(=O)[C@H](C)NC(=O)[C@H](C)NC(=O)[C@H](CCC(N)=O)NC(=O)CNC(=O)[C@H](CCC(=O)O)NC(=O)[C@H](CC(C)C)NC(=O)[C@H](Cc1ccc(O)cc1)NC(=O)[C@H](CO)NC(=O)[C@H](CO)NC(=O)[C@@H](NC(=O)[C@H](CC(=O)O)NC(=O)[C@H](CO)NC(=O)[C@@H](NC(=O)[C@H](Cc1ccccc1)NC(=O)[C@@H](NC(=O)CNC(=O)[C@H](CCC(=O)O)NC(=O)[C@H](C)NC(=O)[C@@H](N)Cc1c[nH]cn1)[C@@H](C)O)[C@@H](C)O)C(C)C)C(=O)N[C@@H](C)C(=O)N[C@@H](Cc1c[nH]c2ccccc12)C(=O)N[C@@H](CC(C)C)C(=O)N[C@H](C(=O)N[C@@H](CCCCN)C(=O)NCC(=O)N[C@@H](CCCNC(=N)N)C(N)=O)C(C)C` was tested, and the Stability (Trypsin) was “Unstable”, the Stability (Dipeptidyl peptidase 4 [1]) was “Stable” and the Stability [2] was “Unstable”.
`CC(C)[C@H](N)C(=O)N1CCC[C@H]1C(=O)N[C@@H](CC(=O)O)C(=O)N1CCC[C@H]1C(=O)N[C@@H](CCCNC(=N)N)C(N)=O` (H-VPDPR-NH2) was tested, and the half-life [3] was 5 min and the Ki (Dipeptidyl peptidase 4 [4]) was 142 µM.
For `CC[C@H](C)[C@H](NC(=O)[C@H](CCCNC(=N)N)NC(=O)[C@H](CC(=O)O)NC(=O)[C@H](CCSC)NC(=O)[C@H](CCCCN)NC(=O)[C@H](CCCNC(=N)N)NC(=O)CNC(=O)[C@H](Cc1ccccc1)NC(=O)[C@H](CS)NC(=O)CNC(=O)[C@H](CO)NC(=O)CNC(=O)[C@H](CCC(N)=O)NC(=O)[C@@H](NC(=O)[C@H](CCSC)NC(=O)[C@H](CCCCN)NC(=O)[C@@H]1CCCN1C(=O)[C@@H](N)CO)C(C)C)C(=O)N[C@@H](CO)C(=O)N[C@@H](CO)C(=O)N[C@@H](CO)C(=O)N[C@@H](CO)C(=O)NCC(=O)N[C@@H](CC(C)C)C(=O)NCC(=O)N[C@@H](CS)C(=O)N[C@@H](CCCCN)C(=O)N[C@H](C(=O)N[C@@H](CC(C)C)C(=O)N[C@@H](CCCNC(=N)N)C(=O)N[C@@H](CCCNC(=N)N)C(=O)N[C@@H](Cc1cnc[nH]1)C(N)=O)C(C)C`, the half-life [5] was 15 min.

— ChEMBL document CHEMBL3085773, “A general method for making peptide therapeutics resistant to serine protease degradation: application to dipeptidyl peptidase IV substrates” (J Med Chem, 2013)
